# Data taken from ChEMBL document CHEMBL1145382, “Novel ergopeptides as dual ligands for adenosine and dopamine receptors” (J Med Chem, 2007).
# Calls of active or inactive are those of the source. No cut-off for these calls is given here.
# What was measured:
# [1] = molecular target: D(1A) dopamine receptor (Homo sapiens) (UniProt P21728); assay: Agonist activity at dopamine D1 receptor transfected in mouse L(tk-) cells assessed as stimulation of cAMP levels; format: functional, cell-based
# Summary of the method: (§1)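 Mouse Ltk- fibroblasts cotransfected with human A1R and D1R, serum-starved 12-16 h. In HBSS with 50 µM zardaverine, then 50 µM ergopeptide, with or without 20 nM SKF or 50 µM SCH. 35 min total incubation. cAMP by competitive enzyme immunoassay. Three to six determinations, t test.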
# [2] = molecular target: T1, Adenosine receptor A2a (Homo sapiens, UniProt P29274); assay: Agonist activity at adenosine A2A receptor in SH-SY5Y cells assessed as CGS-induced intracellular cAMP production at 50 uM; format: functional, cell-based
# Summary of the method: (§2)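 SH-SY5Y neuroblastoma cells, endogenous A2AR, stably carrying human D2LR. Serum-starved 12-16 h, in HBSS with 50 µM zardaverine for 10 min, then 50 µM ergopeptide, alone or with the A2AR agonist CGS. 35 min total incubation. cAMP by competitive enzyme immunoassay. Three to six determinations, Student's t test.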
# [3] = molecular target: D(2) dopamine receptor (Homo sapiens) (UniProt P14416); assay: Displacement of [3H]YM 09151-2 from dopamine D2 receptor in lamb striatum membrane at 50 uM after 2 hrs; format: cell membranes; conditions: Ovis aries, target entry is the homologue from another species
# Summary of the method: (§3)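 Single-concentration screen at 50 µM ergopeptide on lamb striatal membranes (0.5 mg protein/mL), 22 °C, 50 mM Tris-HCl pH 7.4. Radioligands: [3H]SCH 23390 1.2 nM (D1), [3H]YM 09151-2 0.9 nM (D2), [3H]R-PIA 2.2 nM (A1, with MgCl2 and ADA), [3H]CGS 21680 20.1 nM (A2A, with MgCl2 and ADA). Specific binding displaced, after filtration and scintillation counting.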
# [4] = molecular target: T2, Adenosine receptor A1 (Homo sapiens) (UniProt P30542); assay: Displacement of [3H]R-PIA from adenosine A1 receptor in lamb striatum membrane at 50 uM after 1 hr; format: cell membranes; conditions: Ovis aries, target entry is the homologue from another species; summary of the method: as §3
# T2 sequence (whole entry): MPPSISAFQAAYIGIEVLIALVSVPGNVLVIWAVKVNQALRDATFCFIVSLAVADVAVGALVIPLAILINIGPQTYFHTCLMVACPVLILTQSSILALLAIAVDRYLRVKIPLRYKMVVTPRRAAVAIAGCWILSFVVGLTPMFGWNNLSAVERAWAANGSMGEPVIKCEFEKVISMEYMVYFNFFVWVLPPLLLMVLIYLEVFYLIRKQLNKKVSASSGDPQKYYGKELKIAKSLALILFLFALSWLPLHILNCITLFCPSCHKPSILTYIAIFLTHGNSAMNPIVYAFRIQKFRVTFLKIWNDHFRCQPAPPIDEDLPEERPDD
# [5] = molecular target: T1, Adenosine receptor A2a; assay: Displacement of [3H]CGS 21680 from adenosine A2A receptor in lamb striatum membrane at 50 uM after 2 hrs; format: cell membranes; conditions: Ovis aries, target entry is the homologue from another species; summary of the method: as §3
# [6] = molecular target: D(2) dopamine receptor (Homo sapiens) (UniProt P14416); assay: Antagonist activity at dopamine D2 receptor in SH-SY5Y cells assessed as effect on forskolin-activated intracellular cAMP production at 50 uM; format: functional, cell-based
# Summary of the method: (§4)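 SH-SY5Y cells expressing human D2LR, preincubated 5-10 min at 22 °C with 5 µM ZM to block A2AR. Then 50 µM zardaverine, 10 µM forskolin, and 50 µM ergopeptide, with or without 150 nM quinpirole or 50 µM raclopride. 35 min total. cAMP by enzyme immunoassay. Three to six determinations, t test.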
# [7] = molecular target: D(1A) dopamine receptor (Homo sapiens) (UniProt P21728); assay: Displacement of [3H]SCH 23390 from dopamine D1 receptor in lamb striatum membrane at 50 uM after 1 hr; format: cell membranes; conditions: Ovis aries, target entry is the homologue from another species; summary of the method: as §3
# [8] = molecular target: T2, Adenosine receptor A1 (Homo sapiens); assay: Antagonist activity at adenosine A1 receptor transfected in mouse L(tk-) cells assessed as inhibition of R-PIA-induced decrease in forskolin-induced cAMP levels; format: functional, cell-based
# Summary of the method: (§5)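 Mouse Ltk- fibroblasts cotransfected with human A1R and D1R, preincubated 5-10 min at 22 °C with 50 µM SCH to block D1R. Then 50 µM zardaverine, 10 µM forskolin, and 50 µM ergopeptide, with or without 20 nM R-PIA or 50 µM DPCPX. 35 min total. cAMP by enzyme immunoassay. Three to six determinations.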
# [9] = molecular target: D(1A) dopamine receptor (Homo sapiens) (UniProt P21728); assay: Antagonist activity at dopamine D1 receptor transfected in mouse L(tk-) cells assessed as inhibition of SKF-induced stimulation of forskolin-induced cAMP levels; format: functional, cell-based; summary of the method: as §1
# [10] = molecular target: T2, Adenosine receptor A1 (Homo sapiens); assay: Agonist activity at adenosine A1 receptor transfected in mouse L(tk-) cells assessed as decrease in forskolin-induced cAMP levels; format: functional, cell-based; summary of the method: as §5
# [11] = molecular target: D(2) dopamine receptor (Homo sapiens) (UniProt P14416); assay: Agonist activity at dopamine D2 receptor in SH-SY5Y cells assessed as inhibition of forskolin-activated intracellular cAMP production at 50 uM; format: functional, cell-based; summary of the method: as §4
# [12] = molecular target: T1, Adenosine receptor A2a; assay: Antagonist activity at adenosine A2A receptor in SH-SY5Y cells assessed as CGS-induced intracellular cAMP production at 50 uM; format: functional, cell-based; summary of the method: as §2
# [13] = molecular target: T1, Adenosine receptor A2a; assay: Displacement of [3H]CGS 21680 from adenosine A2A receptor in lamb striatum membrane after 2 hrs; format: cell membranes, Ovis aries; conditions: target entry is the homologue from another species
# Summary of the method: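 Lamb striatal membranes (0.5 mg protein/mL), 22 °C, 50 mM Tris-HCl pH 7.4, with increasing ergopeptide concentrations. Conditions per receptor: D1 1.2 nM [3H]SCH 23390, 1 mM dopamine nonspecific. D2 0.9 nM [3H]YM 09151-2, 100 µM raclopride nonspecific. A1 2.2 nM [3H]R-PIA, 10 mM MgCl2, 0.2 U/mL ADA, 50 µM R-PIA nonspecific. A2A 20.1 nM [3H]CGS 21680, 10 mM MgCl2, 2 U/mL ADA, 1 mM CGS 21680 nonspecific. Filtration, scintillation counting. KD by nonlinear one- or two-site fit. Three to six determinations.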
# Chain of D(2) dopamine receptor (Homo sapiens) (P14416 whole entry): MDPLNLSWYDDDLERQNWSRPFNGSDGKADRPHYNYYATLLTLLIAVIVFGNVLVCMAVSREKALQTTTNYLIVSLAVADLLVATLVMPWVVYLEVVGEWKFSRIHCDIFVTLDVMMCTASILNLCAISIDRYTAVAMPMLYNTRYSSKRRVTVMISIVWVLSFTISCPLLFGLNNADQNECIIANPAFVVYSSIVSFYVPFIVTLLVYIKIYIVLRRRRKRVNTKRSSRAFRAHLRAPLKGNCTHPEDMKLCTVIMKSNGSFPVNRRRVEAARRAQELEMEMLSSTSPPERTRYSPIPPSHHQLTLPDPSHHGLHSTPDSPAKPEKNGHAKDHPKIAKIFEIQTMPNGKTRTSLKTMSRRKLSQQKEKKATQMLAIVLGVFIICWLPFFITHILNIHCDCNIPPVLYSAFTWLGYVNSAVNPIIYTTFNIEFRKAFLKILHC
# Chain of D(1A) dopamine receptor (Homo sapiens) (P21728 whole entry): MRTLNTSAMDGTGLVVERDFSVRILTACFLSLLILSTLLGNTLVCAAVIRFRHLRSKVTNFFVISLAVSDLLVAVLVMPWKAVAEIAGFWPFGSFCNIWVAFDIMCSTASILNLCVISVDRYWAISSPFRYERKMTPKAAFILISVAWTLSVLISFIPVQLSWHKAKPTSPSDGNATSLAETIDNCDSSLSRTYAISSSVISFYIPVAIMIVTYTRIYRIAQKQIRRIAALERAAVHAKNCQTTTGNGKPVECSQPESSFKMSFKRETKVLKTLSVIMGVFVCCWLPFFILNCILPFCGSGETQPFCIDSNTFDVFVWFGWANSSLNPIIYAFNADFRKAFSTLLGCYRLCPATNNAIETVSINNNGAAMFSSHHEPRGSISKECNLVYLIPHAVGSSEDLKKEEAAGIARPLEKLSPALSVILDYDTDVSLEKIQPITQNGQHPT
# T1 sequence (P29274 whole entry): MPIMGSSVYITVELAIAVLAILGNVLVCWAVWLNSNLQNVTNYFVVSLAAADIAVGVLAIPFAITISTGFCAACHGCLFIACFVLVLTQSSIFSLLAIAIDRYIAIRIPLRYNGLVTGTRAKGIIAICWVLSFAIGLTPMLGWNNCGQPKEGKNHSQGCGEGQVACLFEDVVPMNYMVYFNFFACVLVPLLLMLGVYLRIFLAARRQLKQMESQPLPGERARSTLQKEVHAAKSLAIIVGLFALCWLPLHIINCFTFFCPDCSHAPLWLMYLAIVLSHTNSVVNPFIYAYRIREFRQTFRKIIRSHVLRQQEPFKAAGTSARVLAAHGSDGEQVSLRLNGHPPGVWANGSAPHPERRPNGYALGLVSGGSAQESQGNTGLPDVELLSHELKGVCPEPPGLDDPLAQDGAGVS
Compound,Activity [1],Activity [2],Activity [3],Activity [4],Activity [5],Activity [6],Activity [7],Activity [8],Activity [9],Activity [10],Activity [11],Activity [12],Kd [13]
CC(C)[C@H](NC(=O)[C@@H]1C=C2c3cccc4[nH]cc(c34)C[C@H]2N(C)C1)C(=O)N[C@@H](Cc1ccc(F)cc1)C(=O)N1CCC[C@H]1C(N)=O,Active,inactive,< 40%,< 40%,< 40%,Active,< 40%,Active,inactive,inactive,–,–,–
CN1C[C@H](C(=O)N[C@@H](Cc2ccc([N+](=O)[O-])cc2)C(=O)N[C@@H](CCC2CCCCC2)C(=O)N2CCCC(C(N)=O)C2)C=C2c3cccc4[nH]cc(c34)C[C@H]21 (stereo partly drawn),Active,inactive,< 40%,< 40%,< 40%,–,< 40%,Active,inactive,inactive,Active,–,–
CC(C)[C@H](NC(=O)[C@H](CCC1CCCCC1)NC(=O)[C@@H]1C=C2c3cccc4[nH]cc(c34)C[C@H]2N(C)C1)C(=O)N1CCC[C@H]1C(N)=O,Active,inactive,< 40%,< 40%,< 40%,–,< 40%,Active,inactive,inactive,Active,Active,–
CC(C)[C@H](NC(=O)[C@@H]1C=C2c3cccc4[nH]cc(c34)C[C@H]2N(C)C1)C(=O)N[C@@H](CCC1CCCCC1)C(=O)N1c2ccccc2C[C@H]1C(N)=O,Active,inactive,< 40%,< 40%,< 40%,Active,< 40%,Active,inactive,inactive,–,–,25 µM
CN1C[C@H](C(=O)N[C@@H](Cc2ccc([N+](=O)[O-])cc2)C(=O)N[C@@H](Cc2ccc(F)cc2)C(=O)N2CCCC(C(N)=O)C2)C=C2c3cccc4[nH]cc(c34)C[C@H]21 (stereo partly drawn),Active,inactive,< 40%,< 40%,< 40%,–,< 40%,Active,inactive,inactive,Active,Active,–
CN1C[C@H](C(=O)N[C@@H](CCC2CCCCC2)C(=O)N[C@@H](Cc2ccc(F)cc2)C(=O)N2CCC[C@H]2C(N)=O)C=C2c3cccc4[nH]cc(c34)C[C@H]21,Active,inactive,< 40%,< 40%,< 40%,–,< 40%,Active,inactive,inactive,Active,–,33 µM
CC(C)[C@H](NC(=O)[C@@H]1C=C2c3cccc4[nH]cc(c34)C[C@H]2N(C)C1)C(=O)N[C@@H](CCC1CCCCC1)C(=O)N1CCCC(C(N)=O)C1 (stereo partly drawn),Active,inactive,< 40%,< 40%,< 40%,Active,< 40%,Active,inactive,inactive,–,Active,50 µM
CC(C)[C@H](NC(=O)[C@H](Cc1ccc([N+](=O)[O-])cc1)NC(=O)[C@@H]1C=C2c3cccc4[nH]cc(c34)C[C@H]2N(C)C1)C(=O)N1c2ccccc2C[C@H]1C(N)=O,Active,inactive,< 40%,< 40%,< 40%,–,< 40%,Active,inactive,inactive,Active,–,–
CC(C)[C@H](NC(=O)[C@@H]1C=C2c3cccc4[nH]cc(c34)C[C@H]2N(C)C1)C(=O)N[C@@H](Cc1ccc([N+](=O)[O-])cc1)C(=O)N1CCC[C@H]1C(N)=O,Active,inactive,< 40%,< 40%,< 40%,–,< 40%,Active,inactive,inactive,Active,Active,–
CC(C)[C@H](NC(=O)[C@H]1C=C2c3cccc4[nH]cc(c34)C[C@H]2N(C)C1)C(=O)N[C@@H](Cc1ccc([N+](=O)[O-])cc1)C(=O)N1CCC[C@H]1C(N)=O,Active,inactive,< 40%,< 40%,< 40%,–,< 40%,Active,inactive,inactive,Active,Active,–
